According to PMC3234294 (Analytical chemistry, 2011):

What was measured:
[1] = QCM binding of antibodies to bare Au sensor surface; settings: 1 μl of 1 μg/μl MAb spiked into 1 ml PBS
[2] = QCM binding of antibodies to MUA sensor surface; settings: 1 μl of 1 μg/μl MAb spiked into 1 ml PBS
Outline: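 Au QCM electrodes, bare or modified by overnight SAM formation at 4 °C (MUA or peptide monolayers), rinsed with water and placed in 1 ml PBS. Therapeutic monoclonal antibodies (1 μg/μl stock) were spiked sequentially, 1 μl each, into the cuvette. Frequency change was recorded against time with a network/impedance analyzer.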

Avastin = assay: QCM nonspecific binding of immobilized peptides to Avastin
Outline: (§1)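 A CH-19 peptide monolayer was self-assembled on an Au QCM electrode overnight at 4 °C, rinsed, and held in PBS. The non-target therapeutic antibodies were spiked in sequentially into the same cuvette, each as 1 μl into 999 μl PBS (final 1 μg/ml). Label-free frequency shift (ΔF) was followed in real time with a network/impedance analyzer.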

Herceptin [3] = assay: CH-19 piezoimmunosensor analytical performance for Herceptin detection; set-up: species or system humanized
[4] = CV of CH-19 modified Au electrode before and after Herceptin; type: physicochemical; settings: upon surface deposition of CH-19 and Herceptin; 0.1 M NaClO4, 50 mV/s
[5] = EIS of CH-19 modified Au electrode before and after Herceptin; type: physicochemical; settings: bare Au to CH-19 to binding with Herceptin; 0.01 Hz-100 kHz, 5 mV
Herceptin [6] = assay: QCM binding of immobilized HER2 mimotope-derived peptides to Herceptin; set-up: species or system humanized
Cetuximab = assay: QCM nonspecific binding of immobilized CH-19 to Cetuximab; settings: CH-19 modified Au QCM electrode, PBS, final 1 μg/ml
Outline: as §1

Rituxan = assay: QCM nonspecific binding of immobilized peptides to Rituxan
Outline: as §1

Herceptin [7] = settings: previously reported; ref 16 (Jiang et al.); cited from earlier work
[8] = CH-19 modified Au QCM electrode, PBS, final 1 μg/ml
[9] = QCM, CV and EIS summarized, all four peptide designs

Avastin: therapeutic MAb, control drug
Binding to bare Au sensor surface, in words [1]: negligible | Binding to MUA sensor surface, in words [2]: appreciable

CGSGSGSQLGPYELWELSH [CH-19]
frequency shift (ΔF) with Avastin (Avastin; [8]): ~ 0 Hz | Nonspecific binding activity with Avastin among peptide designs (Avastin; [9]): lowest nonspecific binding activity | sensitivity (Herceptin [3]; PBS buffer): 0.52 Hz · ml/ng | time to detection of Herceptin, in words (Herceptin [3]; PBS buffer, frequency change vs time): within minutes | detection limit (Herceptin [3]; PBS buffer, S/N = 3, N ~ 1.85 Hz): 10.70 ng/mL | detection limit (Herceptin [3]; in simple buffers and in human serum samples (Table S3)): 0.038 nM | detection limit (Herceptin [3]; piezoimmunosensor assay, standard curve in HBS-EP buffer): 0.038 nM | redox peaks of Fe(CN)6 probe [4]: gradually disappeared | Nyquist plots (electron transfer resistance) [5]: enlarged step-by-step | Ka (affinity for Herceptin) (Herceptin [6]; CH-19 modified gold QCM electrode (Figure S3)): 7.96e+08 M⁻¹ | Buffering effects on Herceptin/CH-19 interaction (Herceptin [6]; Herceptin lowered 10 fold to 0.1 μg/ml, H2O, PBS or HBS-EP): similar | Overall binding capacity with Herceptin among peptide designs (Herceptin [6]; [9]): highest binding capacity with Herceptin | Herceptin bound to the CH-19 modified gold QCM electrode (mass) (Herceptin [6]; estimated by Sauerbrey's equation, ΔF of 1 Hz about 1 ng, PBS, 1 μg/ml Herceptin): ~ 225 ng | frequency change (ΔF) with free Herceptin (Herceptin [6]; simple buffer (1 ml HBS-EP), 1 μl Herceptin stock 1 μg/μl, no serum): ~ 275 Hz | frequency shift (ΔF) with Cetuximab (Cetuximab): ~ 0 Hz | frequency shift (ΔF) with Rituxan (Rituxan; [8]): ~ 0 Hz | Nonspecific binding activity with Rituxan among peptide designs (Rituxan; [9]): lowest nonspecific binding activity

GPYELWELSH
specific binding activities to Herceptin, in words (Herceptin [7]): exhibited specific binding activities to Herceptin

QLGPYELWELSH
specific binding activities to Herceptin, in words (Herceptin [7]): exhibited specific binding activities to Herceptin

Rituxan: therapeutic MAb, control drug
Binding to bare Au sensor surface, in words [1]: negligible | Binding to MUA sensor surface, in words [2]: appreciable
